Data as given in article PMC10582055 (Saudi Pharmaceutical Journal : SPJ, 2023).
Blank lines part the entries; values can stand above or below the molecule they belong to.

What was measured:
Type in all cases: in vivo, Wistar rats
[1] = Pharmacokinetics of oral DAS in rats with or without SA pretreatment; settings: for k el: Kel; for MRT inf: MRT 0-inf_obs
CYP3A2 = assay: Hepatic and intestinal CYP3A2 protein expression
Method in brief: (§1)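 Wistar rats (n = 6/group), fasted overnight and dosed by intragastric gavage: saline for 7 days; saline for 6 days, then the drug at 25 mg/kg p.o. on day 7; the drug on day 7 given 2 h after test compound at 40 mg/kg; or test compound at 40 mg/kg for 7 days. Liver and intestine protein (BCA) was run on 10% SDS-PAGE and blotted to PVDF. Primary antibodies with β-actin overnight at 4 °C, secondary 2 h, chemiluminescence, densitometry. Mean ± SD, one-way ANOVA.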

Pgp/MDR1 = assay: Hepatic and intestinal Pgp/MDR1 protein expression
Method in brief: as §1

BCRP/ABCG2 = assay: Hepatic and intestinal BCRP/ABCG2 protein expression
Method in brief: as §1

[2] = Wistar, rat, plasma, po, 25 mg/kg, rats, DAS 25 mg/kg p.o. after SA 40 mg/kg p.o. pretreatment for seven days, Mean ± SD
[3] = Wistar, rat, plasma, po, 25 mg/kg, rats, DAS 25 mg/kg p.o. single dose, alone, Mean ± SD
[4] = decrease, SA 40 mg/kg + DAS 25 mg/kg vs DAS alone, rats
[5] = increase, SA 40 mg/kg + DAS 25 mg/kg vs DAS alone, rats
[6] = rats, DAS 25 mg/kg p.o. after SA 40 mg/kg p.o. pretreatment for seven days, Mean ± SD
[7] = rats, DAS 25 mg/kg p.o. single dose, alone, Mean ± SD
[8] = intestine, SA 40 mg/kg alone vs normal rats
[9] = liver, SA 40 mg/kg alone vs normal rats
[10] = intestine, SA-pretreated rats + DAS vs DAS alone
[11] = liver, SA-pretreated rats + DAS vs DAS alone

half-life ([1]; Wistar, rat, plasma, po, 25 mg/kg): 5.59 ± 0.2 h
AUC(0-t) [1, 2]: 2210 ± 96.3 ng·h/mL
AUC(0-t) [1, 3]: 1720 ± 70.6 ng·h/mL
Cmax [1, 2]: 419 ± 18.8 ng/mL
Cmax [1, 3]: 259 ± 9.71 ng/mL
k el [1, 2]: 3.33e-05 s⁻¹
k el [1, 3]: 4.44e-05 s⁻¹
MRT inf [1, 2]: 8.2 ± 0.25 h
MRT inf [1, 3]: 7.31 ± 0.17 h
% Change in Cl [1, 4]: 26.97%
% Change in Kel [1, 4]: 22.33%
% Change in Vd [1, 4]: 5.96%
% Change in AUC 0-t [1, 5]: 28.98%
% Change in AUMC 0-∞ [1, 5]: 53.63%
% Change in Cmax [1, 5]: 62.02%
% Change in MRT 0-inf_obs [1, 5]: 12.08%
% Change in T1/2 [1, 5]: 28.82%
% Change in Tmax [1, 5]: 100%
AUMC 0-∞ [1, 6]: 23569.00 ± 1418.58 ng/mL*h^2
Cl [1, 6]: 0.009 ± 0.00 (mg/kg)/(ng/mL)/h
Tmax [1, 6]: 2.00 ± 0.00 h
Vd [1, 6]: 0.070 ± 0.004 (mg/kg)/(ng/mL)
AUMC 0-∞ [1, 7]: 15341.83 ± 607.98 ng/mL*h^2
Cl [1, 7]: 0.012 ± 0.001 (mg/kg)/(ng/mL)/h
T1/2 [1, 7]: 4.34 ± 0.11 h
Vd [1, 7]: 0.075 ± 0.003 (mg/kg)/(ng/mL)
increase of intestinal CYP3A2 protein expression (CYP3A2; intestine, DAS administered rats (25 mg/kg p.o.) vs normal rats): 92.97%
increase of hepatic CYP3A2 protein expression (CYP3A2; liver, DAS administered rats (25 mg/kg p.o.) vs normal rats): 92.03%
Structure (SMILES): Cc1nc(Nc2ncc(C(=O)Nc3c(C)cccc3Cl)s2)cc(N2CCN(CCO)CC2)n1 [DAS, Dasatinib]
induction of intestinal Pgp/MDR1 protein expression (Pgp/MDR1; intestine, DAS administration vs normal rats): 76.42%
induction of hepatic Pgp/MDR1 protein expression (Pgp/MDR1; liver, DAS administration vs normal rats): 72.30%
induction of intestinal BCPR/ABCG2 protein expression (BCRP/ABCG2; intestine, DAS per-oral administration vs normal rats): 73.55%
induction of hepatic BCPR/ABCG2 protein expression (BCRP/ABCG2; liver, DAS per-oral administration vs normal rats): 75.09%

inhibition of intestinal CYP3A2 protein expression (CYP3A2; [8]): 89.47%
inhibition of hepatic CYP3A2 protein expression (CYP3A2; [9]): 88.91%
inhibition of hepatic CYP3A2 protein expression (CYP3A2; liver, SA 40 mg/kg pretreatment for seven days + DAS vs DAS administered rats): 57.11%
inhibition of intestinal BCPR/ABCG2 protein (BCRP/ABCG2; [10]): 50.48%
inhibition of hepatic BCPR/ABCG2 protein (BCRP/ABCG2; [11]): 51.44%
Structure (SMILES): COc1cc(/C=C/C(=O)O)cc(OC)c1O [SA, Sinapic acid]
inhibition of intestinal Pgp/MDR1 protein expression (Pgp/MDR1; [8]): 76.93%
inhibition of intestinal Pgp/MDR1 protein expression (Pgp/MDR1; [10]): 47.43%
inhibition of hepatic Pgp/MDR1 protein expression (Pgp/MDR1; [9]): 84.93%
inhibition of hepatic Pgp/MDR1 protein expression (Pgp/MDR1; [11]): 44.06%
